Molecules are shown by their SMILES.

Drawing on ChEMBL document CHEMBL3046081, “Phytotoxic effect, uptake, and transformation of biochanin A in selected weed species” (J Agric Food Chem, 2012), this text covers Drug metabolism and Drug recovery for one compound.

The test system of data set [1] is Root. In words: Drug metabolism in Echinochloa crus-galli (barnyard grass) root assessed as transformation to p-coumaric acid at 20 uM after 14 days measured per gm of dry weight by LC-MS analysis. The following applies: 336 h. The data set is classed as ADME. The gist of the method: (§1)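 Pregerminated seeds, 14 per container, transplanted onto 0.5% agar medium containing biochanin A. Grown at 24 ± 1 °C under a 16 h light/8 h dark photoperiod and harvested 14 days after transplanting. Roots and shoots collected separately, blotted, washed twice, then freeze-dried. Tissue extracted by ASE at 40 °C and analysed by LC-ESI-MS against commercial standards. Two replicates per treatment.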

For a further data set, the system named is Leaf. Kind of data set: Drug recovery in leaf of Secale cereale (rye) at 50 ng/g by LC-MS analysis.
Data set [2] concerns Root. In words: Drug metabolism in Echinochloa crus-galli (barnyard grass) root assessed as transformation to dihydrobiochanin A at 400 uM after 14 days measured per gm of dry weight by LC-MS analysis. The format is ADME. Particulars: 336 h. The essentials:
as §1

The test system of data set [3] is Root. Kind of data set: Drug metabolism in Silene noctiflora root assessed as transformation to pratensein at 400 uM after 14 days measured per gm of dry weight by LC-MS analysis. Particulars: 336 h. The format is ADME. The essentials: as §1
In data set [4] the test system is Root. In words: Drug metabolism in Echinochloa crus-galli (barnyard grass) root assessed as transformation to pratensein at 400 uM after 14 days measured per gm of dry weight by LC-MS analysis. The format is ADME. Particulars: 336 h. The essentials: as §1

For the compound `COc1ccc(-c2coc3cc(O)cc(O)c3c2=O)cc1` [BIOCHANIN], the Drug metabolism in the data set on Root [1] was determined as 0.15 µmol; with Root [2] it was 0.27 µmol; in the data set on Root [3] it was 0.11 µmol; in the data set with Root [4], 0.35 µmol. The compound also came in with a Drug recovery in the data set with Leaf of 93%.
